Data on 39 variants can be found in the RNAGym collection of RNA variant scans (doi:10.1038/nmeth.2970).

Sequences and labels used below:
B1: NELF-E aptamer (parent)
chain: CCCAACGACUGCCGAGCGAGAUUACGCUUGAGCGCCCCACUGAGGAUGCCCACGGGCGAUUGGGGCACGG

Variants of B1 are the subject of this data set. As to the kind of experiment: HiTS-RAP. To be noted: with NELF-E (Drosophila). Summed up:
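Aptamer DNA templates carrying a T7 promoter and ter site were sequenced on an Illumina GAIIx flowcell, then transcribed in situ by T7 RNA polymerase and halted by GST-Tus (30 minutes, 37°C). Clusters were imaged after 30-minute room-temperature equilibration with NELF-E-mOrange at 0.064 to 1000 nM in HEPES binding buffer, and only the first binding curve was used. Intensities were normalised to sequencing intensity and averaged per sequence. Kd came from weighted Hill fits, keeping fits with variance below 1,000,000.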
Consider CCCAACGACGUCCGAGCGAGAUUACGCUUGAGCGCCCCACUGAGGAUGCCCACGGGCGAUUGGGGCACGG, for which the Kd was determined as 5.48 nM.
Turning to CCCAACGACGACCGAGCGAGAUUACGCUUGAGCGCCCCACUGAGGAUGCCCACGGGCGAUUGGGGCACGG, the Kd came out at 6.15 nM.
Regarding CCCAACGACGCCCGAGCGAGAUUACGCUUGAGCGCCCCACUGAGGAUGCCCACGGGCGAUUGGGGCACGG, the Kd came out at 5.59 nM.
For the variant CCCAACGACGGCCGAGCGAGAUUACGCUUGAGCGCCCCACUGAGGAUGGCCACGGGCGAUUGGGGCACGG, the Kd is 7.15 nM.
For the variant CCCAACGACGGCCGAGCGAGAUUACGCUUGAGCGCCCCACUGAGGAUGUCCACGGGCGAUUGGGGCACGG, the Kd came to 18.7 nM.
In the case of CCCAACGACGGCCGAGCGAGAUUACGCUUGAGCGCCCCACUGAGGAUGACCACGGGCGAUUGGGGCACGG, the Kd is 20.2 nM.
In the case of CCCAACGACGGCCGAGCGAGAUUACUCUUGAGCGCCCCACUGAGGAUGCCCACGGGCGAUUGGGGCACGG, the Kd was determined as 5.07 nM.
In the case of CCCAACGACGGCCGAGCGAGAUUACACUUGAGCGCCCCACUGAGGAUGCCCACGGGCGAUUGGGGCACGG, the Kd was found to be 4.15 nM.
The value for CCCAACGACGGCCGAGCGAGAUUACCCUUGAGCGCCCCACUGAGGAUGCCCACGGGCGAUUGGGGCACGG was 17.4 nM; that for CCCAACGACGGCCGAGCGAGAUUACGCUUGAGCGCCCCACUGAGGAUGCUCACGGGCGAUUGGGGCACGG was 14 nM; that for CCCAACGACGGCCGAGCGAGAUUACGCUUGAGCGCCCCACUGAGGAUGCACACGGGCGAUUGGGGCACGG was 16.6 nM.
The value for CCCAACGACGGCCGAGCGAGAUUACGCUUGAGCGCCCCACUGAGGAUGCGCACGGGCGAUUGGGGCACGG was 7.26 nM; that for CCCAACGACGGCCGAACGAGAUUACGCUUGAGCGCCCCACUGAGGAUGCCCACGGGCGAUUGGGGCACGG was 5.62 nM; that for CCCAACGACGGCCGAUCGAGAUUACGCUUGAGCGCCCCACUGAGGAUGCCCACGGGCGAUUGGGGCACGG was 6.08 nM.
Consider CCCAACGACGGCCGACCGAGAUUACGCUUGAGCGCCCCACUGAGGAUGCCCACGGGCGAUUGGGGCACGG, for which the dissociation constant Kd came to 6.96 nM.
As to CCCAACGACGGCCGAGCGAGAUUACGCUUGAGCGCCCUACUGAGGAUGCCCACGGGCGAUUGGGGCACGG, the Kd was 9.49 nM.
With CCCAACGACGGCCGAGCGAGAUUACGCUUCAGCGCCCCACUGAGGAUGCCCACGGGCGAUUGGGGCACGG, the Kd was determined as 5.8 nM.
Regarding CCCAACGACGGCCGAGCGAGAUUACGCUUAAGCGCCCCACUGAGGAUGCCCACGGGCGAUUGGGGCACGG, the Kd came out at 4.59 nM.
Next, CCCAACGACGGCCGAGCGAGAUUACGCUUGAGCGCCCCACUGAGGAUGCCCACGGGCGAUUGGGGUACGG: 4.66 nM.
Regarding CCCAACGACGGCCGAGCGAGAUUACGCUUGAGCGCCCCACUGAGGAUGCCCACGGGCGAUUGGGGGACGG, the Kd is 4.43 nM.
For CCCAACGACGGCCGAGCGAGAUUACGCUUGAGCGCCCCACUGAGGAUGCCCACGGGCGAUUGGGGAACGG, the Kd turned out to be 5.44 nM.
As to CCCAACGACGGCCUAGCGAGAUUACGCUUGAGCGCCCCACUGAGGAUGCCCACGGGCGAUUGGGGCACGG, the Kd stood at 5.99 nM.
As for CCCAACGACGGCCAAGCGAGAUUACGCUUGAGCGCCCCACUGAGGAUGCCCACGGGCGAUUGGGGCACGG, the Kd was found to be 5.01 nM.
For the variant CCCAACGACGGCCCAGCGAGAUUACGCUUGAGCGCCCCACUGAGGAUGCCCACGGGCGAUUGGGGCACGG, the Kd is 6.25 nM.
Take CCCAACGACGGCCGAGCGAAAUUACGCUUGAGCGCCCCACUGAGGAUGCCCACGGGCGAUUGGGGCACGG: the Kd came to 5.57 nM.
Consider CCCAACGACGGCCGAGCGAUAUUACGCUUGAGCGCCCCACUGAGGAUGCCCACGGGCGAUUGGGGCACGG, for which the Kd came out at 6.08 nM.
As for CCCAACGACGGCCGAGCGAGAUUACGCUUGAGCGCCCCACUGAGGAUGCCCACGGGUGAUUGGGGCACGG, the Kd was found to be 5.61 nM.
Turning to CCCAACGACGGCCGAGCGAGAUUACGCUUGAGCGCCCCACUGAGGAUGCCCACGGGGGAUUGGGGCACGG, the Kd worked out at 7.81 nM.
The value for CCCAACGACGGCCGAGCGAGAUUACGCUUGAGCGCCCCACUGAGGAUGCCCACGGGAGAUUGGGGCACGG was 11.8 nM.
Consider CCCAACGACGGCCGAGCGAGAUUACGCUUGAGCGCCCCAUUGAGGAUGCCCACGGGCGAUUGGGGCACGG, for which the Kd came out at 63.9 nM.
CCCAACGACGGCCGAGCGAGAUUACGCUUGAGCGCCCCAGUGAGGAUGCCCACGGGCGAUUGGGGCACGG: the Kd was 5.38 nM.
In the case of CCCAACGACGGCCGAGCAAGAUUACGCUUGAGCGCCCCACUGAGGAUGCCCACGGGCGAUUGGGGCACGG, the Kd turned out to be 5.37 nM.
In the case of CCCAACGACGGCCGAGCUAGAUUACGCUUGAGCGCCCCACUGAGGAUGCCCACGGGCGAUUGGGGCACGG, the Kd was 5.3 nM.
CCCAACGACGGCCGAGCGAGAUUACGCUUGAGCGCCCCACUGAGGAUGCCUACGGGCGAUUGGGGCACGG: the Kd was 6.95 nM.
For CCCAACGACGGCCGAGCGAGAUUACGCUUGAGCGCCCCACUGAGGAUGCCAACGGGCGAUUGGGGCACGG, the Kd turned out to be 9.77 nM.
Turning to CCCAACGACGGCCGAGCGAGAUUACGCUUGAGCGCCCCACUGAGGAUGCCGACGGGCGAUUGGGGCACGG, the Kd stood at 4.43 nM.
CCCAACGACGGCCGAGCGAGAUUACGCUUGAGCGCCCCACUGAGGAUGCCCAUGGGCGAUUGGGGCACGG: the Kd worked out at 3.77 nM.
In the case of CCCAACGACGGCCGAGCGAGAUUACGCUUGAGCGCCCCACUGAGGAUGCCCAGGGGCGAUUGGGGCACGG, the Kd was 6.55 nM.
Next, CCCAACGACGGCCGAGCGAGAUUACGCUUGAGCGCCCCACUGAGGAUGCCCAAGGGCGAUUGGGGCACGG: 5.46 nM.
